Results taken from ChEMBL document CHEMBL4373647, “Design, synthesis, and antimicrobial evaluation of 1,4-dihydroindeno[1,2-c]pyrazole tethered carbohydrazide hybrids: exploring their in silico ADMET, ergosterol inhibition and ROS inducing potential” (Medchemcomm, 2019).
Values after ≈ are worked out from the molar mass of the structure shown. Active and inactive are the calls of the source. The calls are words filed in the database; no cut-off is given here.

Columns and labels:
Format in all cases: functional
[1] = system: Raoultella planticola; test: Ratio of MBC to MIC for Klebsiella planticola MTCC 530
[2] = system: Candida albicans; test: Antifungal activity against Candida albicans MTCC 3018 assessed as inhibition of fungal growth incubated for 24 hrs by agar well diffusion method; conditions: MTCC 3018, 24 h
Outline: (§1)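 Candida strains from MTCC, pre-cultured and spread on Mueller Hinton agar. Wells received compound dissolved in 10% DMSO, 125–0.97 µg/mL; miconazole standard over the same range, DMSO negative control. After 24 h at 37 °C, MIC was read as the lowest concentration giving an inhibition zone. Duplicate experiments, means given.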

[3] = system: Candida albicans; test: Ratio of MFC to MIC against Candida albicans MTCC 183
[4] = system: Pseudomonas aeruginosa; test: Bactericidal activity against Pseudomonas aeruginosa MTCC 2453 assessed as bacterial killing incubated for 24 hrs; conditions: MTCC 2453, 24 h
Outline: (§2)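 Broth tube assay: compound at 0–125 µg/mL in Mueller Hinton broth, overnight culture added to 0.5 McFarland (1.5 × 10^8 cfu/mL), held 24 h at 37 °C. 10 µL from each tube plated on Mueller Hinton agar. MBC is the lowest concentration that kills the strain. Duplicates, means reported.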

[5] = system: Candida albicans; test: Ratio of MFC to MIC against Candida albicans MTCC 1637
[6] = system: Staphylococcus aureus; test: Ratio of MBC to MIC against Staphylococcus aureus MLS-16 MTCC 2940
[7] = system: Candida albicans; test: Fungicidal activity against Candida albicans MTCC 227 assessed as fungal killing incubated for 24 hrs; conditions: MTCC 227, 24 h
Outline: (§3)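 Compound at 125–0.97 µg/mL in Mueller Hinton broth in microcentrifuge tubes, each Candida strain added, held 24 h at 37 °C. 10 µL of the treated suspension plated on Mueller Hinton agar and incubated a further 24 h at 37 °C. MFC is the lowest concentration that kills the strain. Duplicates, means reported.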

[8] = system: Staphylococcus aureus; test: Ratio of MBC to MIC against Staphylococcus aureus MTCC 96
[9] = system: Micrococcus luteus; test: Bactericidal activity against Micrococcus luteus MTCC 2470 assessed as bacterial killing incubated for 24 hrs; conditions: MTCC 2470, 24 h; outline: as §2
[10] = system: Candida parapsilosis; test: Ratio of MFC to MIC against Candida parapsilosis MTCC 1744
Outline: (§4)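 MIC by agar well diffusion: Candida lawns on Mueller-Hinton agar, wells loaded with compound in 10% DMSO (125–0.97 µg/mL), 24 h at 37 °C, lowest concentration giving an inhibition zone. MFC: compound in Mueller-Hinton broth (125–0.97 µg/mL) with yeast, 24 h at 37 °C, 10 µL plated on agar, lowest killing concentration after 24 h. Ratio is MFC/MIC.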

[11] = system: Staphylococcus aureus; test: Antibacterial activity against Staphylococcus aureus MLS-16 MTCC 2940 assessed as inhibition of bacterial growth incubated for 24 hrs by agar well diffusion method; conditions: MLS-16 MTCC 2940, 24 h
Outline: (§5)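 Strains from MTCC; inoculum at 0.5 McFarland spread on Mueller-Hinton agar; 6 mm wells loaded with compound over 125–0.97 µg/mL; ciprofloxacin positive control (same range), DMSO negative control. Plates held 24 h at 37 °C; MIC taken as lowest concentration giving a clear inhibition zone. Triplicate runs, mean MIC reported.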

[12] = system: Candida albicans; test: Antifungal activity against Candida albicans MTCC 227 assessed as inhibition of fungal growth incubated for 24 hrs by agar well diffusion method; conditions: MTCC 227, 24 h; outline: as §1
[13] = system: Raoultella planticola; test: Bactericidal activity against Klebsiella planticola MTCC 530 assessed as bacterial killing incubated for 24 hrs; conditions: MTCC 530, 24 h; outline: as §2
[14] = system: Pichia sporocuriosa; test: Ratio of MFC to MIC against Issatchenkia hanoiensis MTCC 4755; outline: as §4
[15] = system: Pichia sporocuriosa; test: Antifungal activity against Issatchenkia hanoiensis MTCC 4755 assessed as inhibition of fungal growth incubated for 24 hrs by agar well diffusion method; conditions: MTCC 4755, 24 h; outline: as §1
[16] = system: Candida albicans; test: Fungicidal activity against Candida albicans MTCC 183 assessed as fungal killing incubated for 24 hrs; outline: as §3
[17] = system: Staphylococcus aureus; test: Bactericidal activity against Staphylococcus aureus MLS-16 MTCC 2940 assessed as bacterial killing incubated for 24 hrs; conditions: MLS-16 MTCC 2940, 24 h; outline: as §2
[18] = system: Candida albicans; test: Antifungal activity against Candida albicans MTCC 3017 assessed as inhibition of fungal growth incubated for 24 hrs by agar well diffusion method; conditions: MTCC 3017, 24 h; outline: as §1
[19] = system: Candida parapsilosis; test: Fungicidal activity against Candida parapsilosis MTCC 1744 assessed as fungal killing incubated for 24 hrs; conditions: Lodderomyces parapsilosis, MTCC 1744, 24 h; outline: as §3
[20] = system: Candida albicans; test: Fungicidal activity against Candida albicans MTCC 7315 assessed as fungal killing incubated for 24 hrs; conditions: MTCC 7315, 24 h; outline: as §3
[21] = system: Bacillus subtilis; test: Bactericidal activity against Bacillus subtilis MTCC 121 assessed as bacterial killing incubated for 24 hrs; conditions: MTCC 121, 24 h; outline: as §2
[22] = system: Raoultella planticola; test: Antibacterial activity against Klebsiella planticola MTCC 530 assessed as inhibition of bacterial growth incubated for 24 hrs by agar well diffusion method; conditions: MTCC 530, 24 h; outline: as §5
[23] = system: Pichia kudriavzevii; test: Antifungal activity against Candida krusei MTCC 3020 assessed as inhibition of fungal growth incubated for 24 hrs by agar well diffusion method; conditions: MTCC 3020, 24 h; outline: as §1
[24] = system: Pseudomonas aeruginosa; test: Antibacterial activity against Pseudomonas aeruginosa MTCC 2453 assessed as inhibition of bacterial growth incubated for 24 hrs by agar well diffusion method; conditions: MTCC 2453, 24 h; outline: as §5
[25] = system: Escherichia coli; test: Antibacterial activity against Escherichia coli MTCC 739 assessed as inhibition of bacterial growth incubated for 24 hrs by agar well diffusion method; conditions: MTCC 739, 24 h; outline: as §5
[26] = system: Candida albicans; test: Fungicidal activity against Candida albicans MTCC 1637 assessed as fungal killing incubated for 24 hrs; conditions: MTCC 1637, 24 h; outline: as §3
[27] = system: Candida albicans; test: Fungicidal activity against Candida albicans MTCC 3018 assessed as fungal killing incubated for 24 hrs; conditions: MTCC 3018, 24 h; outline: as §3
[28] = system: Escherichia coli; test: Bactericidal activity against Escherichia coli MTCC 739 assessed as bacterial killing incubated for 24 hrs; conditions: MTCC 739, 24 h; outline: as §2
[29] = system: Candida albicans; test: Ratio of MFC to MIC against Candida albicans MTCC 7315; outline: as §4
[30] = system: Pichia sporocuriosa; test: Fungicidal activity against Issatchenkia hanoiensis MTCC 4755 assessed as fungal killing incubated for 24 hrs; conditions: MTCC 4755, 24 h; outline: as §3
[31] = system: Candida albicans; test: Fungicidal activity against Candida albicans MTCC 4748 assessed as fungal killing incubated for 24 hrs; conditions: MTCC 4748, 24 h; outline: as §3
[32] = system: Pichia kudriavzevii; test: Fungicidal activity against Candida krusei MTCC 3020 assessed as fungal killing incubated for 24 hrs; conditions: MTCC 3020, 24 h; outline: as §3
[33] = system: Candida albicans; test: Ratio of MFC to MIC against Candida albicans MTCC 227; outline: as §4
[34] = system: Pseudomonas aeruginosa; test: Ratio of MBC to MIC for Pseudomonas aeruginosa MTCC 2453
[35] = system: Bacillus subtilis; test: Antibacterial activity against Bacillus subtilis MTCC 121 assessed as inhibition of bacterial growth incubated for 24 hrs by agar well diffusion method; conditions: MTCC 121, 24 h; outline: as §5
[36] = system: Candida albicans; test: Antifungal activity against Candida albicans MTCC 7315 assessed as inhibition of fungal growth incubated for 24 hrs by agar well diffusion method; conditions: MTCC 7315, 24 h; outline: as §1
[37] = system: Pichia kudriavzevii; test: Ratio of MFC to MIC against Candida krusei MTCC 3020; outline: as §4
[38] = system: Nakaseomyces glabratus; test: Ratio of MFC to MIC against Candida glabrata MTCC 3019; outline: as §4
[39] = system: Candida albicans; test: Antifungal activity against Candida albicans MTCC 183 assessed as inhibition of fungal growth incubated for 24 hrs by agar well diffusion method; outline: as §1

Compound | Ratio [1] | MIC [2] | Ratio [3] | MBC [4] | Ratio [5] | Ratio [6] | MFC [7] | Ratio [8] | MBC [9] | Ratio [10] | MIC [11] | MIC [12] | MBC [13] | Ratio [14] | MIC [15] | MBC [17] | MIC [18] | MFC [19] | MFC [20] | MBC [21] | further results
O=C(N/N=C/c1ccc(O)cc1)c1n[nH]c2c1Cc1ccccc1-2 | 2 | 7.8 µg/mL (≈ 24.5 µM) | 2 | 15.6 µg/mL (≈ 49 µM) | 2 | 2 | 15.6 µg/mL (≈ 49 µM) | 2 | 15.6 µg/mL (≈ 49 µM) | 2 | 3.9 µg/mL (≈ 12.3 µM) | 7.8 µg/mL (≈ 24.5 µM) | 15.6 µg/mL (≈ 49 µM) | 2 | 31.2 µg/mL (≈ 98 µM) | 7.8 µg/mL (≈ 24.5 µM) | 7.8 µg/mL (≈ 24.5 µM) | 31.2 µg/mL (≈ 98 µM) | 31.2 µg/mL (≈ 98 µM) | 15.6 µg/mL (≈ 49 µM) | MFC [16]: inactive; MIC [22]: 7.8 µg/mL (≈ 24.5 µM); MIC [23]: 15.6 µg/mL (≈ 49 µM); MIC [24]: 7.8 µg/mL (≈ 24.5 µM); MIC [25]: 3.9 µg/mL (≈ 12.3 µM); MFC [26]: 31.2 µg/mL (≈ 98 µM); MFC [27]: 15.6 µg/mL (≈ 49 µM); MBC [28]: 7.8 µg/mL (≈ 24.5 µM); Ratio [29]: 2; MFC [30]: 62.4 µg/mL (≈ 196 µM); MFC [31]: > 62.5 µg/mL; MFC [32]: 31.2 µg/mL (≈ 98 µM); Ratio [33]: 2; Ratio [34]: 2; MIC [35]: 7.8 µg/mL (≈ 24.5 µM); MIC [36]: 15.6 µg/mL (≈ 49 µM); Ratio [37]: 2; Ratio [38]: 2; MIC [39]: inactive
O=C(N/N=C/c1ccc(O)cc1)c1n[nH]c2c1Cc1cc(F)ccc1-2 | 2 | 15.6 µg/mL (≈ 46.4 µM) | 2 | 15.6 µg/mL (≈ 46.4 µM) | 2 | 2 | 15.6 µg/mL (≈ 46.4 µM) | 2 | 15.6 µg/mL (≈ 46.4 µM) | 2 | 3.9 µg/mL (≈ 11.6 µM) | 7.8 µg/mL (≈ 23.2 µM) | 15.6 µg/mL (≈ 46.4 µM) | 2 | 31.2 µg/mL (≈ 92.8 µM) | 7.8 µg/mL (≈ 23.2 µM) | 7.8 µg/mL (≈ 23.2 µM) | 31.2 µg/mL (≈ 92.8 µM) | 31.2 µg/mL (≈ 92.8 µM) | 15.6 µg/mL (≈ 46.4 µM) | MFC [16]: inactive; MIC [22]: 7.8 µg/mL (≈ 23.2 µM); MIC [23]: 15.6 µg/mL (≈ 46.4 µM); MIC [24]: 7.8 µg/mL (≈ 23.2 µM); MIC [25]: 3.9 µg/mL (≈ 11.6 µM); MFC [26]: 31.2 µg/mL (≈ 92.8 µM); MFC [27]: 31.2 µg/mL (≈ 92.8 µM); MBC [28]: 7.8 µg/mL (≈ 23.2 µM); Ratio [29]: 2; MFC [30]: 62.4 µg/mL (≈ 186 µM); MFC [31]: 31.2 µg/mL (≈ 92.8 µM); MFC [32]: 31.2 µg/mL (≈ 92.8 µM); Ratio [33]: 2; Ratio [34]: 2; MIC [35]: 7.8 µg/mL (≈ 23.2 µM); MIC [36]: 15.6 µg/mL (≈ 46.4 µM); Ratio [37]: 2; Ratio [38]: 2; MIC [39]: inactive
COc1ccc2c(c1)Cc1c(C(=O)N/N=C/c3ccc(O)c(OC)c3)n[nH]c1-2 | 2 | 7.8 µg/mL (≈ 20.6 µM) | 2 | 15.6 µg/mL (≈ 41.2 µM) | 2 | 2 | 7.8 µg/mL (≈ 20.6 µM) | 2 | 7.8 µg/mL (≈ 20.6 µM) | 2 | 3.9 µg/mL (≈ 10.3 µM) | 3.9 µg/mL (≈ 10.3 µM) | 7.8 µg/mL (≈ 20.6 µM) | 2 | 15.6 µg/mL (≈ 41.2 µM) | 7.8 µg/mL (≈ 20.6 µM) | 3.9 µg/mL (≈ 10.3 µM) | 15.6 µg/mL (≈ 41.2 µM) | 15.6 µg/mL (≈ 41.2 µM) | 15.6 µg/mL (≈ 41.2 µM) | MFC ([16]; MTCC 183, 24 h): 31.2 µg/mL (≈ 82.5 µM); MIC [22]: 3.9 µg/mL (≈ 10.3 µM); MIC [23]: 7.8 µg/mL (≈ 20.6 µM); MIC [24]: 7.8 µg/mL (≈ 20.6 µM); MIC [25]: 3.9 µg/mL (≈ 10.3 µM); MFC [26]: 15.6 µg/mL (≈ 41.2 µM); MFC [27]: 15.6 µg/mL (≈ 41.2 µM); MBC [28]: 7.8 µg/mL (≈ 20.6 µM); Ratio [29]: 2; MFC [30]: 31.2 µg/mL (≈ 82.5 µM); MFC [31]: 15.6 µg/mL (≈ 41.2 µM); MFC [32]: 15.6 µg/mL (≈ 41.2 µM); Ratio [33]: 2; Ratio [34]: 2; MIC [35]: 7.8 µg/mL (≈ 20.6 µM); MIC [36]: 7.8 µg/mL (≈ 20.6 µM); Ratio [37]: 2; Ratio [38]: 2; MIC ([39]; MTCC 183, 24 h): 15.6 µg/mL (≈ 41.2 µM)
